The source made the active and inactive calls. No cut-off for these calls is given here.
Assays:
L6 = assay: Cytotoxicity against rat L6 cells; assay type: cell-based
Procedure, shortened: (§1)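 IC50 values in µM, each the average of duplicate determinations. Parasites were T. b. rhodesiense STIB900 and axenic amastigotes of L. donovani MHOM/SD/62/1S-CL2D. Cytotoxicity was run on rat L6 myoblast cells.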

[1] = system: Trypanosoma brucei rhodesiense; assay: Antitrypanosomal activity against Trypanosoma brucei rhodesiense STIB 900 bloodstream trypomastigotes; assay type: functional, organism-based; procedure, shortened: as §1
[2] = Selectivity index, ratio of IC50 for rat L6 cells to IC50 for Trypanosoma brucei rhodesiense STIB 900; assay type: toxicity, cell-based; conditions: read-out: Ratio IC50
Procedure, shortened: (§2)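 Ratio of the L6 rat myoblast cytotoxicity IC50 to the IC50 against the parasite named in the line. Each IC50 is the average of duplicate determinations.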

[3] = system: Trypanosoma brucei rhodesiense; assay: Antitrypanosomal activity against Trypanosoma brucei rhodesiense STIB 900 infected acute mouse model assessed as cured mouse at 5 mg/kg, ip daily for 4 days; assay type: functional, organism-based; design: dose 5 mg/kg
Procedure, shortened: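 STIB900 acute mouse model of trypanosomiasis with intraperitoneal dosing. The regimens were daily for 4 days at 20, 5 or 1 mg/kg, or a single 10 mg/kg dose. A cure is a mouse that survives and is parasite-free for 60 days. Average days of survival are also recorded.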

[4] = Selectivity index, ratio of IC50 for rat L6 cells to IC50 for chloroquine-resistant Plasmodium falciparum K1; assay type: toxicity, cell-based; conditions: read-out: Ratio IC50; procedure, shortened: as §2
Leishmania donovani = assay: Antileishmanial activity against Leishmania donovani MHOM/SD/62/1S-CL2D axenic amastigotes; assay type: functional, organism-based; procedure, shortened: as §1
Plasmodium falciparum = assay: Antiplasmodial activity against chloroquine-resistant Plasmodium falciparum K1; assay type: functional, organism-based
Procedure, shortened: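 In vitro IC50 against chloroquine-resistant P. falciparum K1, reported as the average of duplicate determinations.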

[5] = system: Trypanosoma brucei rhodesiense; assay: Antitrypanosomal activity against Trypanosoma brucei rhodesiense STIB 900 infected acute mouse model assessed as survival time at 5 mg/kg, ip administered daily for 4 days; assay type: functional; conditions: route intraperitoneal
Procedure, shortened: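 STIB900 acute mouse model of T. b. rhodesiense infection, with intraperitoneal dosing. Read-out is the average days of survival of treated mice. Cures are counted as mice that survive and stay parasite-free for 60 days.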

[6] = Selectivity index, ratio of IC50 for rat L6 cells to IC50 for Leishmania donovani MHOM/SD/62/1S-CL2D; assay type: toxicity, cell-based; conditions: read-out: Ratio IC50; procedure, shortened: as §2

Row | SMILES | IC50 (L6) | IC50 [1] | selectivity ratio [2] | Activity [3] | selectivity ratio [4] | IC50 (Leishmania donovani) | IC50 (Plasmodium falciparum) | Survival [5] | selectivity ratio [6]
1 | Oc1ccc(C2=NCCN2)cc1-c1cc2ccc(C3=NCCN3)cc2o1 | > 189 µM | 0.083 µM | > 2280 | inactive | > 1840 | 35 µM | 0.103 µM | 14 days | > 6
2 | CC(C)NC(=N)c1cccc(-c2cc3ccc(C(=N)NC(C)C)cc3o2)c1 | > 200 µM | 0.534 µM | > 375 | – | > 3390 | 24 µM | 0.059 µM | – | > 8
3 | CC(C)NC(=N)c1ccc(-c2cc3ccc(C(=N)NC(C)C)cc3o2)cc1 | > 199 µM | 0.148 µM | > 1340 | – | > 13300 | 12 µM | 0.015 µM | >38.5 days | > 17
4 | N=C(N)c1ccc(O)c(-c2cc3ccc(C(=N)N)cc3o2)c1 | 164 µM | 0.029 µM | 5660 | – | 434 | 41 µM | 0.378 µM | >36 days | 4
5 | c1cc(-c2cc3ccc(C4=NCCN4)cc3o2)ccc1C1=NCCN1 | 4.5 µM | 0.319 µM | 14 | – | 41 | > 50 µM | 0.109 µM | – | < 0.1
6 | c1c[nH]c(-c2ccc(-c3cc4cc(-c5ncc[nH]5)ccc4o3)cc2)n1 | 3.3 µM | 0.606 µM | 5 | – | 100 | > 100 µM | 0.033 µM | – | < 0.03
7 | COc1cc(C(=N)NC(C)C)ccc1-c1cc2ccc(C(=N)NC(C)C)cc2o1 | > 181 µM | 0.054 µM | > 3350 | – | > 879 | 32 µM | 0.206 µM | >38 days | > 6
8 | N=C(N)c1ccc(-c2cc3ccc(C(=N)N)cc3o2)c(O)c1 | > 221 µM | 0.004 µM | > 55200 | – | > 3160 | 29 µM | 0.07 µM | >39 days | > 8
9 | COc1ccc(C(=N)NC(C)C)cc1-c1cc2ccc(C(=N)NC(C)C)cc2o1 | > 175 µM | 0.929 µM | > 188 | – | > 597 | 54 µM | 0.293 µM | – | > 3
10 | COc1ccc(C2=NCCN2)cc1-c1cc2ccc(C3=NCCN3)cc2o1 | 11.1 µM | 0.017 µM | 653 | inactive | 150 | 34 µM | 0.074 µM | 25 days | 0.3
11 | COc1cc(C(=N)N)ccc1-c1cc2cc(C(=N)N)ccc2o1 | 157 µM | 0.003 µM | 52300 | – | 52300 | 2 µM | 0.003 µM | >47 days | 80
12 | Oc1cc(C2=NCCN2)ccc1-c1cc2ccc(C3=NCCN3)cc2o1 | > 193 µM | 0.011 µM | > 17500 | inactive | > 1970 | 13 µM | 0.098 µM | 23 days | > 15
13 | N=C(N)c1ccc(OCCCCCOc2ccc(C(=N)N)cc2)cc1 [PENTAMIDINE] | – | – | – | – | – | 1.8 µM | – | >45 days | –
14 | c1cc(C2=NCCN2)cc(-c2cc3ccc(C4=NCCN4)cc3o2)c1 | 12.8 µM | 0.333 µM | 38 | – | 62 | > 100 µM | 0.205 µM | – | 0.1
15 | COc1ccc(C(=N)NC(C)C)cc1-c1cc2cc(C(=N)NC(C)C)ccc2o1 | > 179 µM | 0.155 µM | > 1160 | – | > 716 | 25 µM | 0.25 µM | – | > 7
16 | CC(C)NC(=N)c1cccc(-c2cc3cc(C(=N)NC(C)C)ccc3o2)c1 | > 199 µM | 0.473 µM | > 421 | – | > 601 | 13 µM | 0.331 µM | – | > 15
17 | CC(C)NC(=N)c1ccc(O)c(-c2cc3cc(C(=N)NC(C)C)ccc3o2)c1 | > 180 µM | 1 µM | > 179 | – | > 349 | 40 µM | 0.516 µM | – | > 5

Row | SMILES | IC50 (L6) | IC50 [1] | selectivity ratio [2] | Activity [3] | selectivity ratio [4] | IC50 (Leishmania donovani) | IC50 (Plasmodium falciparum) | Survival [5] | selectivity ratio [6]
18 | c1ccc2[nH]c(-c3ccc(-c4cc5cc(C6=NCCN6)ccc5o4)cc3)nc2c1 | 59.3 µM | 0.228 µM | 260 | – | 972 | > 100 µM | 0.061 µM | – | < 0.6
19 | N=C(N)c1cccc(-c2cc3cc(C(=N)N)ccc3o2)c1 | 21.2 µM | 0.024 µM | 883 | – | 1120 | 5.8 µM | 0.019 µM | – | 4
20 | COc1ccc(C(=N)N)cc1-c1cc2cc(C(=N)N)ccc2o1 | 179 µM | 0.002 µM | 89500 | – | 4480 | 5.7 µM | 0.04 µM | >57 days | 31
21 | c1cc(C2=NCCN2)cc(-c2cc3cc(C4=NCCN4)ccc3o2)c1 | 33.9 µM | 0.078 µM | 435 | – | 446 | 24 µM | 0.076 µM | – | 1.5
22 | N=C(N)c1cccc(-c2cc3ccc(C(=N)N)cc3o2)c1 | 131 µM | 0.021 µM | 6240 | inactive | 32800 | 14 µM | 0.004 µM | 33 days | 9
23 | c1ccc2[nH]c(-c3ccc4oc(-c5ccc(C6=NCCN6)cc5)cc4c3)nc2c1 | 6.1 µM | 0.122 µM | 50 | inactive | 153 | 5.7 µM | 0.04 µM | 11 days | 1
24 | COc1cc(C(=N)NC(C)C)cc2cc(-c3ccc(C(=N)NC(C)C)cc3)oc12 | > 190 µM | 0.09 µM | > 2110 | – | > 3960 | 15 µM | 0.048 µM | – | > 12
25 | CC(C)NC(=N)c1ccc(O)c(-c2cc3ccc(C(=N)NC(C)C)cc3o2)c1 | > 187 µM | 5.1 µM | > 37 | – | > 294 | > 100 µM | 0.636 µM | – | –
26 | c1ccc2[nH]c(-c3ccc(-c4cc5cc(-c6nc7ccccc7[nH]6)ccc5o4)cc3)nc2c1 | 6.7 µM | 0.249 µM | 27 | inactive | 216 | > 100 µM | 0.031 µM | 5.5 days | 0.1
27 | Oc1cc(C2=NCCN2)ccc1-c1cc2cc(C3=NCCN3)cc(O)c2o1 | > 193 µM | 0.01 µM | > 19300 | inactive | > 6430 | 16 µM | 0.03 µM | >21 days | > 12
28 | COc1cc(C(=N)NC(C)C)ccc1-c1cc2cc(C(=N)NC(C)C)ccc2o1 | 98.1 µM | 0.074 µM | 1330 | inactive | 4900 | 1.5 µM | 0.02 µM | >39 days | 67
29 | COc1cc(C(=N)N)ccc1-c1cc2ccc(C(=N)N)cc2o1 | 108 µM | 0.003 µM | 36000 | – | 5400 | 3.7 µM | 0.02 µM | >34.5 days | 29
30 | Oc1ccc(C2=NCCN2)cc1-c1cc2cc(C3=NCCN3)ccc2o1 | > 199 µM | 0.227 µM | > 877 | – | > 8650 | 57 µM | 0.023 µM | – | 4
31 | COc1ccc(C(=N)N)cc1-c1cc2ccc(C(=N)N)cc2o1 | 128 µM | 0.011 µM | 11600 | – | 7110 | 3.6 µM | 0.018 µM | >48 days | 36
32 | C[C@@H]1CC[C@H]2[C@@H](C)C(=O)O[C@@H]3O[C@@]4(C)CC[C@@H]1[C@]32OO4 [ARTEMISININ] | – | – | – | – | 75000 | – | – | – | –
33 | COc1cc(C2=NCCN2)ccc1-c1cc2cc(C3=NCCN3)ccc2o1 | 7.4 µM | 0.247 µM | 30 | – | 239 | 60 µM | 0.031 µM | – | 0.1

Reference: ChEMBL document CHEMBL1142519, “Synthesis and antiprotozoal activity of cationic 2-phenylbenzofurans” (J Med Chem, 2008)
